For series [1], the target named is T1, iNOS (Mus musculus, UniProt P29477). The series is described as follows: Ferric difference spectral binding assay. Also on record: species or system murine. A digest of the protocol:
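Murine iNOS (E. coli-expressed, purified), 5 μM, in 100 mM HEPES pH 7.5 with 10 μM H4B, scanned 380–500 nm against a HEPES/H4B blank. […] Test compound titrated at 0.1–1 mM final, additions kept under 5% volume. Ks from Michaelis-Menten fit of concentration vs absorbance difference (local maximum minus minimum).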

The target of series [2] is T2, murine iNOS (Mus musculus, UniProt P29477). Kind of series: Inhibition of NO production. Particulars: 10 μM L-arginine, unit printed in cell/text as mM. The series is classed as biochemical.
Series [3] addresses T1, iNOS. The series is described as follows: NO production measured with the Griess reagent, longer incubations. The conditions noted are these: incubations of 1, 2, 6, 12 and 24 hours. It counts as biochemical, murine. A digest of the protocol:
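Purified murine iNOS (E. coli-expressed), 100 nM, incubated 1, 2, 6, 12 and 24 h with test compound at various concentrations, 100 μM NADPH and 10 μM H4B in 100 mM HEPES, 10% glycerol, pH 7.5. Lactate dehydrogenase added to oxidize leftover NADPH, then Griess reagents added. Nitrite/nitrate read by absorbance at 540 nm.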

Series [4] has as its target T2, murine iNOS. Kind of series: NO production, hemoglobin capture assay. The series is classed as biochemical.
Another series addresses rat nNOS (Rattus norvegicus, UniProt P29476). Kind of series: NO production, hemoglobin capture assay. The series is classed as biochemical. The conditions noted are these: for Km: NO production, 22 °C, pH 7.5.
For series [5], the target named is T1, iNOS. Kind of series: Substrate uncoupling: NADPH consumption versus NO production. The conditions noted are these: 20 μM arginine, 20 μM NHA, 100 μM NMOA, 100 μM NHMA. It counts as biochemical, murine.
In series [6] the target is T1, iNOS. The series is described as follows: One-carbon metabolite of [14C]-NMOA-iNOS reaction. The conditions noted are these: MeOX/FDH conversion, scintillation counting. The series is classed as biochemical, murine.
The target in another series is NOS. Particulars: cited from earlier work.
The subject of the next series is Methanol oxidase (MeOX). Particulars: depending on the O2 concentration; cited from earlier work.
For series [7] the following is noted: cited from earlier work.
The mark [8] stands for this setting: read-out: Ks (spectral binding constant), imidazole displacement.

Values joined by “and” are separate entries in the source; they are usually repeats but may differ in a detail not shown here. Equal entries are not always repeated. Where two headings read alike, the source gives them in different places.

rat nNOS, sequence (P29476 whole entry): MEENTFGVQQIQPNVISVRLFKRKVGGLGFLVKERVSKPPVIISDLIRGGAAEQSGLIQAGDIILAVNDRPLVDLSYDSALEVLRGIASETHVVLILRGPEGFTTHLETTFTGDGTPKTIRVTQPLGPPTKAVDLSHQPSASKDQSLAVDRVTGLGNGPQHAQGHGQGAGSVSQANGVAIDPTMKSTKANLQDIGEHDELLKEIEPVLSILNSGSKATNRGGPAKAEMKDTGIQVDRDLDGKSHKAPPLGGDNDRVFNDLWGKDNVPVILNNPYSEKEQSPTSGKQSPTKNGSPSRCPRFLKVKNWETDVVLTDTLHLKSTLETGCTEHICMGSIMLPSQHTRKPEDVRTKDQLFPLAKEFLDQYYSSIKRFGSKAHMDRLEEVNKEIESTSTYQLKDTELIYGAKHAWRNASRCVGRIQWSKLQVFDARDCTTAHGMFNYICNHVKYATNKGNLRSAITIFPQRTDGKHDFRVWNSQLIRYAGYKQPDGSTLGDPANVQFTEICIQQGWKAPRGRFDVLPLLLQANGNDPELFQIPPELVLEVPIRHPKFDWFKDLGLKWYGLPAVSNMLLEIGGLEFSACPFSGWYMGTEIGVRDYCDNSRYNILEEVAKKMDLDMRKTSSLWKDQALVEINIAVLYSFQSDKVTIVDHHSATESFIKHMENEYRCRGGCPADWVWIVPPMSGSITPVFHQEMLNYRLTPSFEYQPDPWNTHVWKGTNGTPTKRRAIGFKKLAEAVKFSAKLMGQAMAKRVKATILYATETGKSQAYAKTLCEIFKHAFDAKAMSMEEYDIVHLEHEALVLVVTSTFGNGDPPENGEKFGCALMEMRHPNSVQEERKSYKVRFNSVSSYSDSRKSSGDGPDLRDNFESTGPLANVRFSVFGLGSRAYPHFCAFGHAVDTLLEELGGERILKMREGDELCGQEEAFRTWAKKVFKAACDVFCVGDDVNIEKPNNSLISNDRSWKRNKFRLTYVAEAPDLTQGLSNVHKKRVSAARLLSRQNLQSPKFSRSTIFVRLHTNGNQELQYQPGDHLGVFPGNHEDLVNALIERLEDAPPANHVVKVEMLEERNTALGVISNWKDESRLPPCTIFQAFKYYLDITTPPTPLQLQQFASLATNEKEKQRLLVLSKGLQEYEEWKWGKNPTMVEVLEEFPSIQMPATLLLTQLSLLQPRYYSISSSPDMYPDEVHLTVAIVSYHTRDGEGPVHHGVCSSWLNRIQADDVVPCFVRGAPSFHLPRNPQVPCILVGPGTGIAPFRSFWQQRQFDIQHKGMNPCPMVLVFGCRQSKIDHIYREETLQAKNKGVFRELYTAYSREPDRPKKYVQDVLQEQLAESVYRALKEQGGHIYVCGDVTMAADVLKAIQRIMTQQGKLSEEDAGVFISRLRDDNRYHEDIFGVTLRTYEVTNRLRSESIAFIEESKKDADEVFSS

On to `c1c[nH]cn1` [imidazole, reference compound], for which the Kd on iNOS [1] (setting [8]) is 0.12 to 0.15 mM.
For `CN(CCC[C@H](N)C(=O)O)C(=N)NO` [MHA, N^δ-methyl- N^ω-hydroxy-L-arginine], on iNOS [1] (read-out: Ks (spectral binding constant), unit printed in cell/text as mM), the Kd was > 10 mM. Also, on murine iNOS [2], the Ki is > 10 mM. In addition, the “NO production (Griess reagent)” value at iNOS [3] was “absence of NO production”.
As to `CN(O)C(=N)NCCC[C@H](N)C(=O)O` [NHMA, N^ω-hydroxy-N^ω-methyl-L-arginine], on murine iNOS [4], the kcat came to 0.015 ± 0.0083 s⁻¹ and the “kcat, times lower compared to NHA” value is “about 18 times”. For the same molecule, at murine iNOS [4] (NO production, 22 °C, pH 7.5), the Michaelis constant (Km) was 0.034 ± 0.006 mM. Further, on rat nNOS, the kcat worked out at 0.0167 ± 0.0033 s⁻¹; the “kcat, times lower compared to NHA” value is ~13 times; the Km worked out at 2 ± 0.4 µM. Besides, at iNOS [1] (setting [8]), the Kd stood at 0.034 ± 0.004 mM. The “NADPH:NO (moles of NADPH consumed per mole of NO formed)” value on iNOS [5] was 15 and 15.0 ± 2.7.
As for `CONC(=N)NCCC[C@H](N)C(=O)O` [NMOA, N^ω-methoxy-L-arginine], the kcat was 0.0783 ± 0.0217 s⁻¹ on murine iNOS [4] and 0.03 ± 0.0083 s⁻¹ on rat nNOS. Also, the “kcat, times lower compared to NHA” value on murine iNOS [4] is recorded as “about 4 times”; on rat nNOS, ~7 times. The Michaelis-Menten constant (Km) on murine iNOS [4] (NO production, 22 °C, pH 7.5) was determined as 0.088 ± 0.008 mM; at rat nNOS, 11 ± 2 µM. Besides, the Kd on iNOS [1] (setting [8]) is 0.122 ± 0.02 mM. The “NADPH:NO (moles of NADPH consumed per mole of NO formed)” value on iNOS [5] is 8 and 8.0 ± 1.5.
Regarding `CCONC(=N)NCCC[C@H](N)C(=O)O` [NEOA, N^ω-ethoxy-L-arginine], the Kd on iNOS [1] (setting [8]) turned out to be 0.12 ± 0.013 mM. Also, the “NO production (Griess reagent)” value at iNOS [3] is on record as “absence of NO production”.
`[14CH3]ONC(=N)NCCC[C@H](N)C(=O)O` [[^14C]-NMOA, N^ω-[^14C]-methoxy-L-arginine]: the One-carbon metabolite entry on iNOS [6] is “methanol”.
Consider `CN(CCC[C@H](N)C(=O)O)C(=N)N` [dMA, N^δ-Methyl-L-arginine], for which the Ki at NOS (binds weakly to the NOS active site) is 1400 µM.
Turning to `CON(C)C(=N)NCCC[C@H](N)C(=O)O` [NMMA, N^ω-methoxy-N^ω-methyl-L-arginine], the Kd at iNOS [1] (setting [8]) is 0.07 ± 0.005 mM. In addition, at iNOS [3], the “NO production (Griess reagent)” value is listed as “absence of NO production”.
Turning to `CO` [methanol], the Michaelis constant (Km) in the series with Methanol oxidase (MeOX) was ~2000 µM.
For the molecule `CN=C(N)NCCC[C@H](N)C(=O)O` [NMA, N^ω-Methyl-L-arginine], in the series on NOS (inactivator of NOS), the maximal inactivation rate constant (kinact) is 0.07 min⁻¹. Further, in the series with NOS (read-out: KI (inactivation), inactivator of NOS), the KI (inactivation) is 2.7 µM. In addition, the Ki on NOS (read-out: Ki (competitive inhibitor), competitive inhibitor of NOS) was 0.2 µM.
In the case of `CC(C)(C)ONC(=N)NCCC[C@H](N)C(=O)O` [tBOA, N^ω-tert-butyloxy-L-arginine], the catalytic constant (kcat) on murine iNOS [4] turned out to be 0.005 ± 0.0017 s⁻¹. Moreover, the Km at murine iNOS [4] (unit printed in cell/text as mM) turned out to be 2.7 ± 0.8 mM. Further, the inhibition constant Ki on murine iNOS [2] was determined as 7.4 ± 4.5 mM.
For the molecule `N=C(NO)NCCC[C@H](N)C(=O)O` [NHA, N^ω-hydroxy-L-arginine, reference compound], the turnover number (kcat) worked out at 0.267 ± 0.033 s⁻¹ on murine iNOS [4] and 0.217 ± 0.067 s⁻¹ on rat nNOS. The Km at murine iNOS [4] (NO production, 22 °C, pH 7.5) is 0.022 ± 0.005 mM; at rat nNOS, 5.7 ± 2.1 µM. In addition, the Kd on iNOS [1] (setting [8]) turned out to be 0.029 ± 0.004 mM. Further, at iNOS [5], the “NADPH:NO (moles of NADPH consumed per mole of NO formed)” value is listed as 0.7 ± 0.3. Also, in [7], the pKa was 8.5.
With `C=O` [formaldehyde], in the series with Methanol oxidase (MeOX), the Km was 2500 µM.
As to `N=C(N)NCCC[C@H](N)C(=O)O` [arginine, L-arginine, reference compound], the “NADPH:NO (moles of NADPH consumed per mole of NO formed)” value on iNOS [5] stood at 1.5.

These data come from publication PMC3678535 (Biochemistry, 2013).
